# Laboratory results as given in ChEMBL document CHEMBL1799963, “Discovery of novel benzopyranyl tetracycles that act as inhibitors of osteoclastogenesis induced by receptor activator of NF-κB ligand” (J Med Chem, 2010).
# The source made the active and inactive calls. No cut-off for these calls is given here.
# How the values were obtained:
# RAW264.7 [1] = assay: Inhibition of RANKL-induced osteoclastogenesis in mouse RAW264.7 cells assessed as decrease in TRAP-positive cells after 1 hr by microplate reader assay; assay type: functional, cell-based; conditions: RAW264.7, 1 h
# Outline: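 RAW264.7 in α-MEM/10% FBS plus 100 ng/mL RANKL; compound or DMSO vehicle added after 24 h, dose-dependent series. On day 4, cells fixed and TRAP activity read as p-nitrophenylphosphate (5 mM) hydrolysis in tartrate-containing citrate buffer pH 4.6, 1 h, NaOH stop, A410. IC50 derived; triplicate.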
# RAW264.7 [2] = assay: Downregulation of RANKL-induced fra2 mRNA expression in mouse RAW264.7 cells at 10 uM by RT-PCR analysis; assay type: functional, cell-based
# RAW264.7 [3] = assay: Downregulation of RANKL-induced c-fos mRNA expression in mouse RAW264.7 cells at 10 uM by RT-PCR analysis; assay type: functional, cell-based
# Macrophage = assay: Inhibition of RANKL-induced osteoclastogenesis in BALB/c mouse Bone marrow macrophages assessed as decrease in TRAP-positive cells after 1 hr by microplate reader assay; assay type: functional, cell-based
# Outline: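 BALB/c femur/tibia monocytes grown 1 day with 10 ng/mL M-CSF, then nonadherent cells 3 days with 30 ng/mL M-CSF. Adherent BMMs plated at 3 10^5 cells/well with 100 ng/mL RANKL and 30 ng/mL M-CSF, then given compound dose series. TRAP activity read via p-nitrophenylphosphate hydrolysis (pH 4.6 citrate, tartrate, 1 h, A410). IC50 derived.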
# RAW264.7 [4] = assay: Downregulation of RANKL-induced NFATc1 mRNA expression in mouse RAW264.7 cells at 10 uM by RT-PCR analysis; assay type: functional, cell-based
# [5] = Cytotoxicity against mouse RAW264.7 cells assessed as cell viability at 30 uM after day 1 by CCK-8 assay; assay type: cell-based; conditions: read-out: Activity
# Outline: (§1)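 RAW264.7 cells exposed to compound at 30 μM final for 1 day or 4 days; viability read by CCK-8 assay.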
# [6] = Inhibition of NFkappa signaling in mouse RAW264.7 cells assessed as reduction in RANKL-induced transcriptional activation on NF-kappaB by luciferase reporter gene assay; assay type: cell-based
# RAW264.7 [7] = assay: Inhibition of RANKL-induced ERK phosphorylation in mouse RAW264.7 cells at 10 uM by Western blot analysis; assay type: cell-based
# [8] = Cytotoxicity against mouse RAW264.7 cells assessed as cell viability at 30 uM after day 4 by CCK-8 assay; assay type: cell-based; conditions: read-out: Activity; outline: as §1
# RAW264.7 [9] = assay: Inhibition of RANKL-induced osteoclastogenesis in mouse RAW264.7 cells assessed as TRAP-positive cells at 10 uM after 1 hr by microplate reader assay; assay type: functional; set-up: scale not given: the % may be the effect or the level left
# Outline: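 RAW264.7 plated at 1 10^3 cells/well in α-MEM/10% FBS with 100 ng/mL RANKL; compound (10 μM) or DMSO vehicle added after 24 h. On day 4, cells fixed (10% formalin 10 min, 95% ethanol 1 min). TRAP activity measured in 50 mM citrate pH 4.6 with 10 mM tartrate and 5 mM p-nitrophenylphosphate for 1 h, stopped with 0.1 N NaOH, A410. Triplicate; 100% = RANKL minus vehicle difference.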
# RAW264.7 [10] = assay: Inhibition of c-Src mRNA expression in mouse RAW264.7 cells at 10 uM by RT-PCR analysis; assay type: functional, cell-based
# RAW264.7 [11] = assay: Inhibition of MMP-7 mRNA expression in mouse RAW264.7 cells at 10 uM by RT-PCR analysis; assay type: functional, cell-based
# RAW264.7 [12] = assay: Inhibition of TRAP mRNA expression in mouse RAW264.7 cells at 10 uM by RT-PCR analysis; assay type: functional, cell-based
# [13] = Inhibition of NFkappa signaling in mouse RAW264.7 cells assessed as reduction in RANKL-induced transcriptional activation on NF-kappaB at 10 uM by luciferase reporter gene assay; assay type: cell-based
compound,measurement,setting,value
Cc1ccc(-n2c(=O)n3n(c2=O)C2C(=CC3)C(C)(C)Oc3cc(O)ccc32)cc1 (centres undefined),IC50,RAW264.7 [1],7.97 µM
same,Activity,RAW264.7 [2],Active
same,Activity,RAW264.7 [3],Active
same,IC50,Macrophage,7.05 µM
same,Activity,RAW264.7 [4],Active
same,"viability at 1 day, 30 µM",[5],100%
same,inhibition,[6],Dose-dependent effect
same,inhibition,RAW264.7 [7],Active
same,"viability at 4 day, 30 µM",[8],86.9%
same,Activity,RAW264.7 [9],50%
same,inhibition,RAW264.7 [10],Active
same,inhibition,RAW264.7 [11],Active
same,inhibition,RAW264.7 [12],Active
COc1ccc2c(c1)OC(C)(C)C1=CCn3c(=O)n(-c4ccccc4)c(=O)n3C12 (centres undefined),Activity,RAW264.7 [9],108%
COc1ccc(-n2c(=O)n3n(c2=O)C2C(=CC3)C(C)(C)Oc3cc(O)ccc32)cc1 (centres undefined),Activity,RAW264.7 [9],93%
COc1ccc2c(c1)C1C(=CCn3c(=O)n(-c4ccccc4)c(=O)n31)C(C)(C)O2 (centres undefined),Activity,RAW264.7 [9],100%
CC1(C)Oc2cc(O)ccc2C2C1=CCn1c(=O)n(-c3ccccc3)c(=O)n12 (centres undefined),IC50,RAW264.7 [1],7.07 µM
same,Activity,RAW264.7 [2],Active
same,Activity,RAW264.7 [3],Active
same,IC50,Macrophage,6.13 µM
same,Activity,RAW264.7 [4],Active
same,"viability at 1 day, 30 µM",[5],85.9%
same,inhibition,[6],Dose-dependent effect
same,inhibition,RAW264.7 [7],Active
same,"viability at 4 day, 30 µM",[8],74%
same,Activity,RAW264.7 [9],43%
same,inhibition,RAW264.7 [10],Active
same,inhibition,RAW264.7 [11],Active
same,inhibition,RAW264.7 [12],Active
CC1(C)Oc2cc(O)ccc2C2C1=CCn1c(=O)n(-c3ccc(F)cc3)c(=O)n12 (centres undefined),IC50,RAW264.7 [1],8.08 µM
same,IC50,Macrophage,11.9 µM
same,"viability at 1 day, 30 µM",[5],99%
same,"viability at 4 day, 30 µM",[8],80.7%
same,Activity,RAW264.7 [9],68%
CC1(C)Oc2cc(O)ccc2C2C1=CCn1c(=O)n(-c3ccccc3I)c(=O)n12 (centres undefined),Activity,RAW264.7 [9],101%
CC1(C)Oc2ccccc2C2C1=CCn1c(=O)n(-c3ccccc3)c(=O)n12 (centres undefined),Activity,RAW264.7 [2],inactive
same,Activity,RAW264.7 [3],inactive
same,Activity,RAW264.7 [4],inactive
same,inhibition,RAW264.7 [7],inactive
same,Activity,RAW264.7 [9],104%
same,inhibition,RAW264.7 [10],inactive
same,inhibition,[13],Active
same,inhibition,RAW264.7 [11],inactive
same,inhibition,RAW264.7 [12],inactive
CC1(C)Oc2cc(O)ccc2C2C1=CCn1c(=O)n(-c3ccc(Cl)cc3)c(=O)n12 (centres undefined),Activity,RAW264.7 [9],112%
O=c1n(-c2ccccc2)c(=O)n2n1CC=C1C2c2ccc(O)cc2OC12CCCC2 (centres undefined),IC50,RAW264.7 [1],5.09 µM
same,IC50,Macrophage,6.05 µM
same,"viability at 1 day, 30 µM",[5],77.8%
same,"viability at 4 day, 30 µM",[8],46%
same,Activity,RAW264.7 [9],30%
CCCN1CCC2(CC1)Oc1cc(O)ccc1C1C2=CCn2c(=O)n(-c3ccccc3)c(=O)n21 (centres undefined),Activity,RAW264.7 [9],99%
CC1(C)Oc2cc(O)ccc2C2C1=CCn1c(=O)n(-c3ccc(Br)cc3)c(=O)n12 (centres undefined),Activity,RAW264.7 [9],83%
CC1(C)Oc2cc(O)ccc2C2C1=CCn1c(=O)n(-c3ccccc3Cl)c(=O)n12 (centres undefined),Activity,RAW264.7 [9],95%
CC1(C)Oc2cc(O)ccc2C2C1=CCn1c(=O)n(-c3ccc(C(C)(C)C)cc3)c(=O)n12 (centres undefined),IC50,RAW264.7 [1],6.94 µM
same,IC50,Macrophage,6.77 µM
same,"viability at 1 day, 30 µM",[5],79.7%
same,"viability at 4 day, 30 µM",[8],73.4%
same,Activity,RAW264.7 [9],53%
COc1cc2c(cc1OC)C1C(=CCn3c(=O)n(-c4ccccc4)c(=O)n31)C(C)(C)O2 (centres undefined),Activity,RAW264.7 [9],99%
Cn1c(=O)n2n(c1=O)C1C(=CC2)C(C)(C)Oc2cc(O)ccc21 (centres undefined),Activity,RAW264.7 [9],95%
CNc1ccc2c(c1)OC(C)(C)C1=CCn3c(=O)n(-c4ccccc4)c(=O)n3C12 (centres undefined),Activity,RAW264.7 [9],107%
CC1(C)Oc2cc(O)ccc2C2C1=CCn1c(=O)n(C3CCCCC3)c(=O)n12 (centres undefined),Activity,RAW264.7 [9],113%
CC1(C)Oc2cc(O)ccc2C2C1=CCn1c(=O)n(Cc3ccccc3)c(=O)n12 (centres undefined),Activity,RAW264.7 [9],98%
COc1ccc2c(c1O)OC(C)(C)C1=CCn3c(=O)n(-c4ccccc4)c(=O)n3C12 (centres undefined),IC50,Macrophage,22.2 µM
same,Activity,RAW264.7 [9],69%
CC(=O)N1CCC2(CC1)Oc1cc(O)ccc1C1C2=CCn2c(=O)n(-c3ccccc3)c(=O)n21 (centres undefined),Activity,RAW264.7 [9],113%
COc1cccc(-n2c(=O)n3n(c2=O)C2C(=CC3)C(C)(C)Oc3cc(O)ccc32)c1 (centres undefined),Activity,RAW264.7 [9],86%
CC1(C)Oc2cc(F)ccc2C2C1=CCn1c(=O)n(-c3ccccc3)c(=O)n12 (centres undefined),Activity,RAW264.7 [9],121%
CC1(C)Oc2cc(O)ccc2C2C1=CCn1c(=O)n(-c3cccc([N+](=O)[O-])c3)c(=O)n12 (centres undefined),Activity,RAW264.7 [9],105%
